This is an account of results in paper PMC2765518 (Journal of medicinal chemistry, 2009).

The conditions of data set [1]: cited from earlier work.
For another data set, the target named is c-Myc (353–437) monomer (Homo sapiens, UniProt P01106). Description: Fluorescence polarization competition against 1 for c-Myc binding. An outline of the steps:
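Fluorescence polarization of an intrinsically fluorescent parent Myc-Max disruptor used as probe; polarization rises when the probe binds the c-Myc (353–437) monomer. Test compound was titrated to displace the probe, and the data fitted to a competition constant (Kcomp). Affinity is Kcomp multiplied by the probe–c-Myc(353–437) dissociation constant. Run in triplicate.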
(Polarisation of emitted light reports the rotation of a fluorescent probe.)

Another data set has as its target c-Myc-Max(S) heterodimer (Homo sapiens, UniProt P01106). Description: Circular dichroism assay of c-Myc-Max dimer disruption. Type of data set: biochemical. The gist of the method: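 Circular dichroism of an equimolar c-Myc/Max(S) mixture, each at 1.5 µM, with helical content from ellipticity at 222 nm. Dimer disruption lowers helicity. Test compound was titrated and the data fitted to a competition constant (Kcomp). Kcomp multiplied by the independently determined c-Myc-Max dissociation constant gives the affinity for the c-Myc monomer, assuming monomer-only binding. Run in triplicate.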

Data set [2] relates to TGR1 knockout cells with over-expressed HMGA1b (KO+HMG). Description: Growth inhibition of TGR1 knockout cells with over-expressed HMGA1b. Conditions: cells lacking c-Myc; compared with HL60 and TGR1. Type of data set: cell-based, rat.
The next data set concerns HL60 cells. The experiment in a line: HL60 cell growth inhibition. Type of data set: cell-based. Conditions: for Inhibition in HL60 cells: higher levels of c-Myc. An outline of the steps: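 Test compound added to HL60 cells across a dose range, and growth followed over several days. IC50 taken from the dose-response profile on day 5 after compound addition. For the selectivity comparison, TGR1 normal rat fibroblasts and TGR1 knockout cells over-expressing HMGA1b (KO+HMG) were tested alongside.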

Sequence of c-Myc-Max(S) heterodimer (P01106 368-452, one chain of several): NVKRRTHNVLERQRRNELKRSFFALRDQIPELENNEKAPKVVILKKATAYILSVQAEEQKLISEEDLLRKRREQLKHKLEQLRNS
Sequence of c-Myc (353–437) monomer (P01106 368-452): as the sequence (P01106 368-452, one chain of several) above

Regarding `CCc1ccc(/C=C2\SC(=S)NC2=O)cc1` [compound 1, [Z,E]-5-[4-ethylbenzylidine]-2-thioxothiazolidin-4-one], the Metabolism and clearance result in data set [1] was “extensive metabolism and rapid clearance”.
For `O=C(CCN1C(=O)c2ccccc2C1=O)N1CCCCC1` [compound 2], the equilibrium dissociation constant (Kd) – broadly, the free concentration of one partner at which half of the binding sites on the other are occupied at equilibrium, for simple one-to-one binding – turned out to be 2.5 µM at c-Myc (353–437) monomer and 10 µM on c-Myc-Max(S) heterodimer.
On the same counts, the results for `CCc1ccc(N2CC(C(=O)OC)CC2=O)cc1` (stereo not drawn) [compound 3] are 40 µM and 25 µM.
Turning to `CC(C)c1ccc(OCC(=O)Nc2nc3ccccc3s2)cc1` [compound 4], the Kd turned out to be 18 µM on c-Myc (353–437) monomer and 19 µM on c-Myc-Max(S) heterodimer.
Take `CCc1ccc(OCC(=O)Nc2ccc(C)cc2Br)cc1` [compound 5]: the “Effect on growth of KO+HMG cells” value in data set [2] is given as “least effect”. For the same molecule, the Kd is 70 µM on c-Myc (353–437) monomer and 45 µM on c-Myc-Max(S) heterodimer. The “Inhibition in HL60 cells” value with HL60 cells is given as “very good inhibition”. In addition, in the data set with HL60 cells (HL60 versus TGR1 and KO+HMG cells), the “Selectivity for HL60 cells” value is listed as “more selective for HL60s than 6”.
Consider `Cc1ccc(C)c(OCN2Cc3ccccc3C2C=O)c1` (stereo not drawn) [compound 6], for which, in data set [2], the “Effect on growth of KO+HMG cells” value is listed as “least effect”. Moreover, the “Inhibition in HL60 cells” value with HL60 cells is reported as “very good inhibition”. Moreover, the IC50 – broadly, the concentration needed to halve the response being measured – with HL60 cells (Homo sapiens, HL-60, 120 h, read-out: IC50 on HL60 cell growth) stood at 16.7 µM.
